ChEMBL document CHEMBL4622920, “Synthesis and evaluation of heterocycle structures as potential inhibitors of Mycobacterium tuberculosis UGM” (Bioorg Med Chem, 2020)
pKd: −log10 of the molar value. In brackets after ≈: the same amount, converted by molar mass. Activity calls are given as the source filed them. The rule behind the calls is not given here.

Columns and labels:
[1] = tested on: Mycobacterium tuberculosis; test: Displacement of UDP-fluorescein from non-reduced form of Mycobacterium tuberculosis UDP-galactopyranose mutase by fluorescence polarization assay relative to control; design: concentration or dose not given beside the values; conditions: concentration not given here
In short: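 Single-point fluorescence polarization competition with inhibitor at 1 mM final. Non-reduced recombinant Mt UGM at 580 nM with 18 nM UDP-fluorescein probe. Read at room temperature in sodium phosphate buffer pH 7.0. Reported as percent inhibition; screening also done at 100 µM. Kd followed when inhibition at 1 mM exceeded 30%.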

[2] = Displacement of UDP-fluorescein from non-reduced form of Mycobacterium tuberculosis UDP-galactopyranose mutase by fluorescence polarization assay
In short: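 Recombinant Mt UGM (pET-29b construct) used dialysed and non-reduced at 580 nM. UDP-fluorescein probe at 18 nM. Inhibitors titrated over 0–1 mM. Kd derived from competitive fluorescence polarization. Probe affinity measured by enzyme dilutions in 50 mM sodium phosphate pH 7.0 at room temperature, in triplicate.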

[3] = tested on: Mycobacterium tuberculosis; test: Inhibition of reduced form of Mycobacterium tuberculosis UDP-galactopyranose mutase assessed as conversion of UDP-Galf to UDP-Galp at 0.5 mM using UDP-Galf as substrate compound incubated with enzyme at 5 mins after enzyme reduction with sodium dithionite by HPLC analysis relative to control
In short: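 Recombinant Mt UGM (60 nM) in 100 mM NaH₂PO₄ pH 7.4 at room temperature. Enzyme pre-incubated 5 min, then reduced with 12.5 mM sodium dithionite and incubated with or without inhibitor. UDP-α-Galf (25 µM final) added. Samples taken at five times and quenched in liquid N₂. Conversion to UDP-Galp quantified by C18 HPLC with UV detection at 262 nm.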

[4] = tested on: Mycobacterium tuberculosis; test: Antitubercular activity against Mycobacterium tuberculosis mc2 6230 assessed as inhibition of bacterial growth incubated for 7 days by broth dilution method; assay type: functional; conditions: mc2 6230, 168 h
In short: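 Pantothenate-auxotrophic Mt mc²6230 grown in 7H9/OADC plus 109 µM pantothenic acid at 37°C without agitation. Broth microdilution started from culture at OD600 0.05. Twofold series covered 1.5–100 µg/ml. Plates were read after 7 days at 37°C. MIC is the lowest concentration with no visible turbidity change. Duplicates were run on three independent occasions.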

[5] = tested on: Mycobacterium tuberculosis; test: Antitubercular activity against Mycobacterium tuberculosis mc2 6230 assessed as inhibition of bacterial growth at 30 ng/ml incubated for 7 days by broth dilution method; assay type: functional, organism-based
In short: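 Mt mc²6230 pantothenate auxotroph grown at 37°C static in 7H9 broth with OADC and 109 µM pantothenic acid. Log-phase culture diluted to OD600 0.05. Compound serially diluted 2-fold from a 10 mg/ml DMSO stock. Plates wrapped and incubated at 37°C for 7 days. Isoniazid served as positive control and DMSO as vehicle control. Growth was read visually as turbidity.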

Row | Compound | inhibition [1] [%] | pKd [2] | other results
1 | O=C1O/C(=C(/I)c2ccccc2)Cn2c1c(I)c1ccccc12 | 22.8 |  | 
2 | C#CCn1c(C(=O)O)c(I)c2ccccc21 | 7.4 |  | 
3 | CC1=C(c2ccoc2)C(=O)O/C1=C\C(C)C | 5.2 |  | 
4 | COc1ccc2cc(C3=C(C)/C(=C/C(C)C)OC3=O)ccc2c1 | 7.4 |  | 
5 | CCCCC#C/C=C1\Cn2c(c(I)c3cc4c(cc32)OCO4)C(=O)O1 |  | 4.23 | inhibition [3]: 60.2%; MIC [4]: 3.1 µg/mL (≈ 6.9 µM)
6 | C#CCn1c(C(=O)OC)cc2cc(F)ccc21 | 0 |  | 
7 | CC1=C(c2cc3ccccc3o2)C(=O)O/C1=C\C(C)C | 0 |  | 
8 | C/C(I)=C1/Cn2c(c(I)c3ccccc32)C(=O)O1 | 14.9 |  | 
9 | CCCCC#C/C=C1\Cn2c(c(I)c3cc(OC)ccc32)C(=O)O1 |  | 4.21 | inhibition [3]: 95.5%; MIC [4]: 50 µg/mL (≈ 115 µM)
10 | COC(=O)c1[nH]c2cc3c(cc2c1I)OCO3 | 23.1 |  | 
11 | O=C(O)C(Cc1ccc(I)cc1)NC1NC(c2ccc(Cl)c(Cl)c2)=CS1 (centres undefined) |  | 5.10 | 
12 | COC(=O)c1cc2ccccc2[nH]1 | 2 |  | 
13 | O=C1O/C(=C/I)Cn2c1c(I)c1ccccc12 | 61.6 | 2.70 | 
14 | CC1=C(c2ccc(-c3ccccc3)cc2)C(=O)O/C1=C\C(C)C | 19.2 |  | 
15 | COC(=O)c1cn(Cc2ccccc2)c2ccccc12 | 5.1 |  | 
16 | C[N+](C)(C)CC(=O)N/N=C/c1ccc(O)c(O)c1 |  | 5.52 | 
17 | O=C1O/C(=C/I)Cn2c1c(I)c1cc(F)ccc12 | 19.1 |  | 
18 | C#CCn1c(C(=O)O)c(I)c2cc(OC)ccc21 | 15 |  | 
19 | C#CCn1c(C(=O)O)c(I)c2cc3c(cc21)OCO3 | 46.2 | 3.66 | 
20 | O=c1ccn([C@@H]2O[C@H](COP(=O)(O)OP(=O)(O)O[C@H]3O[C@@H]([C@H](O)CO)C(F)(F)C3(F)F)[C@@H](O)[C@H]2O)c(=O)[nH]1 |  | 4.28 | 
21 | NNC(=O)c1ccncc1 |  |  | inhibition [5]: Active
22 | CC1=C(Br)C(=O)O/C1=C\C(C)C | 7.3 |  | 
23 | CCCCC#C/C=C1\Cn2c(c(I)c3ccccc32)C(=O)O1 |  | 4.18 | inhibition [3]: 72.9%; MIC [4]: 6.2 µg/mL (≈ 15.3 µM)
24 | COC(=O)c1[nH]c2ccccc2c1I | 11.5 |  | 
25 | CC1=C(c2ccc(F)cc2)C(=O)O/C1=C\C(C)C | 9 |  | 
26 | CC1=C(c2ccncc2)C(=O)O/C1=C\C(C)C | 3 |  | 
